Key:
[1] = Primary phase half life in healthy human at 400 mg, po administered as single dose; format: ADME, organism-based; details: in vivo
Summary of the method: (§1)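 Single 400-mg oral raltegravir dose, fasted (stated for study II); patients and matched healthy controls. Plasma sampled at 0–72 h (to 96 h in hepatic study only), quantified by validated reverse-phase HPLC-MS/MS (LLOQ 2 ng/ml), converted to nM (MW 444.4). Profiles fit biexponentially (Gauss-Newton, Levenberg-Hartley; weighting 1/predicted concentration²); each phase t1/2 = ln(2)/rate constant.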

Homo sapiens [2] = assay: Ratio of plasma concentration in patient with hepatic insufficiency to plasma concentration in healthy human at 400 mg, po administered as single dose measured at 12 hrs post dose; format: ADME, organism-based; details: in vivo
Summary of the method: (§2)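 Geometric mean ratio, patients/matched healthy controls, for AUC0-∞, Cmax and C12 after a single 400-mg oral dose. Data are natural-log transformed. 90% CIs come from ANCOVA least-squares means, with population and sex as fixed effects and age and BMI as covariates, then exponentiated. n = 8 per group.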

[3] = Terminal half life in healthy human at 400 mg, po administered as single dose; format: ADME, organism-based; details: in vivo; summary of the method: as §1
Homo sapiens [4] = assay: Ratio of Cmax in patient with severe renal insufficiency to Cmax in healthy human at 400 mg, po administered as single dose; format: ADME, organism-based; details: in vivo
Summary of the method: (§3)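 Single 400-mg oral raltegravir dose to patients (moderate hepatic or severe renal insufficiency) and matched healthy controls; plasma raltegravir measured by HPLC-MS/MS. Cmax read by inspection, ln-transformed. Geometric mean ratio (patient/healthy) with 90% CI from ANCOVA least-squares means: population and sex fixed effects, age and BMI covariates.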

[5] = Terminal half life in patient with hepatic insufficiency at 400 mg, po administered as single dose; format: ADME, organism-based; details: human, in vivo; summary of the method: as §1
[6] = Plasma concentration in patient with hepatic insufficiency at 400 mg, po administered as single dose measured at 12 hrs post dose; format: ADME, organism-based; details: human, read-out: Activity
Summary of the method: (§4)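 Single 400-mg oral dose given fasted (fasting stated for the renal study). Assay: validated reverse-phase HPLC-MS/MS, LLOQ 2 ng/ml, range 2 to 1,000 ng/ml. AUC0-∞ = AUC0-last by linear/log trapezoid plus extrapolation. Cmax is read from the data. C12 is the nominal 12-h concentration. Values converted to nM (MW 444.4).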

[7] = Renal clearance in patient with severe renal insufficiency at 400 mg, po administered as single dose; format: ADME, organism-based, Kidney; details: human, in vivo, read-out: CL_renal
Summary of the method: (§5)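 Renal study, 10 patients plus 10 matched controls. Urine collected predose and at 0–4, 4–8, 8–12 and 12–24 h after a fasted 400-mg oral dose. Urine diluted and injected directly for HPLC-MS/MS (LLOQ 0.25 µg/ml, range 0.25–25 µg/ml). fe = total amount excreted unchanged ÷ dose × 100%. CLR = […] ÷ plasma AUC0-24.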

[8] = Renal clearance in healthy human at 400 mg, po administered as single dose; format: ADME, organism-based, Kidney; details: in vivo, read-out: CL_renal; summary of the method: as §5
[9] = Plasma concentration in patient with severe renal insufficiency at 400 mg, po administered as single dose measured at 12 hrs post dose; format: ADME, organism-based; details: human, read-out: Activity; summary of the method: as §4
[10] = Cmax in healthy human at 400 mg, po administered as single dose; format: ADME, organism-based; design: dose 400 mg, route oral; details: in vivo; summary of the method: as §4
[11] = Tmax in patient with hepatic insufficiency at 400 mg, po administered as single dose; format: ADME, organism-based; details: human, in vivo
Summary of the method: (§6)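 Tmax is taken by inspection of the plasma concentration data, using nominal sampling times. Single 400-mg oral dose; plasma sampled from 0 to 72 h, or to 96 h in the hepatic study. Raltegravir is measured by validated reverse-phase HPLC-MS/MS (LLOQ 2 ng/ml).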

[12] = AUC (0 to infinity) in healthy human at 400 mg, po administered as single dose; format: ADME, organism-based; design: dose 400 mg, route oral, time infinity; details: plasma; summary of the method: as §4
[13] = Cmax in patient with hepatic insufficiency at 400 mg, po administered as single dose; format: ADME, organism-based; design: dose 400 mg, route oral; details: human, in vivo; summary of the method: as §4
[14] = Primary phase half life in patient with severe renal insufficiency at 400 mg, po administered as single dose; format: ADME, organism-based; details: human, in vivo; summary of the method: as §1
[15] = Tmax in patient with severe renal insufficiency at 400 mg, po administered as single dose; format: ADME, organism-based; details: human, in vivo; summary of the method: as §6
Homo sapiens [16] = assay: Toxicity in human assessed as mouth ulceration at 400 mg, po administered as single dose; format: organism-based; details: in vivo
Summary of the method: (§7)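 Safety assessed throughout each study by clinical and laboratory evaluations after a single 400-mg oral dose. Relatedness of adverse experiences to the drug was judged by the investigator.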

Homo sapiens [17] = assay: Drug level in patient with severe renal insufficiency assessed as recovery of unchanged drug at 400 mg, po administered as single dose; format: ADME, organism-based; details: in vivo; summary of the method: as §5
[18] = Primary phase half life in patient with hepatic insufficiency at 400 mg, po administered as single dose; format: ADME, organism-based; details: human, in vivo; summary of the method: as §1
[19] = AUC (0 to infinity) in patient with hepatic insufficiency at 400 mg, po administered as single dose; format: ADME, organism-based; design: dose 400 mg, route oral, time infinity; details: human, plasma; summary of the method: as §4
[20] = Cmax in patient with severe renal insufficiency at 400 mg, po administered as single dose; format: ADME, organism-based; design: dose 400 mg, route oral; details: human, in vivo; summary of the method: as §4
[21] = Plasma concentration in healthy human at 400 mg, po administered as single dose measured at 12 hrs post dose; format: ADME, organism-based; details: read-out: Activity; summary of the method: as §4
[22] = Terminal half life in patient with severe renal insufficiency at 400 mg, po administered as single dose; format: ADME, organism-based; details: human, in vivo; summary of the method: as §1
[23] = AUC (0 to infinity) in patient with severe renal insufficiency at 400 mg, po administered as single dose; format: ADME, organism-based; design: dose 400 mg, route oral, time infinity; details: human, plasma; summary of the method: as §4
Homo sapiens [24] = assay: Ratio of Cmax in patient with hepatic insufficiency to Cmax in healthy human at 400 mg, po administered as single dose; format: ADME, organism-based; details: in vivo; summary of the method: as §3
Homo sapiens [25] = assay: Ratio of plasma concentration in patient with hepatic insufficiency to plasma concentration in healthy human at 400 mg, po administered as single dose; format: ADME, organism-based; details: in vivo; summary of the method: as §2
Homo sapiens [26] = assay: Toxicity in human assessed as headache at 400 mg, po administered as single dose; format: organism-based; details: in vivo; summary of the method: as §7

Cc1nnc(C(=O)NC(C)(C)c2nc(C(=O)NCc3ccc(F)cc3)c(O)c(=O)n2C)o1 [RALTEGRAVIR]
half-life [1]: 1.1 h | Activity (Homo sapiens [2]): 1.26 nM | half-life [3]: 9.3 h | Cmax (Ratio) (Homo sapiens [4]): 0.68 | half-life [5]: 7 h | concentration at 12 h [6]: 0.143 µM | CL renal [7]: 2.7 mL/min | CL renal [8]: 31.5 mL/min | concentration at 12 h [9]: 0.135 µM | Cmax [10]: 5.68 µM | Tmax [11]: 2.5 h | AUC(0-inf) [12]: 19.7 µM·h | Cmax [13]: 4.41 µM | half-life [14]: 1.38 h | Tmax [15]: 3.5 h | Activity (Homo sapiens [16]): Toxic | fold change (FC) (Homo sapiens [17]): 0.5 | half-life [18]: 1.49 h | AUC(0-inf) [19]: 17.7 µM·h | Cmax [20]: 3.85 µM | concentration at 12 h [21]: 0.105 µM | half-life [22]: 17.2 h | AUC(0-inf) [23]: 16.8 µM·h | Cmax (Ratio) (Homo sapiens [24]): 0.63 | Activity (Homo sapiens [25]): 1.26 nM | Activity (Homo sapiens [26]): Toxic

Reference: ChEMBL document CHEMBL1649175, “Lack of a clinically important effect of moderate hepatic insufficiency and severe renal insufficiency on raltegravir pharmacokinetics” (Antimicrob Agents Chemother, 2009)
